Several values for one entry are separate records, joined by “and”; a condition that tells them apart may be missing. Identical values can stand only once.
Tested on: HEK-293T
Test: Multiplex assay against HEK293T;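 as to Population Tubulin-Different-Phenotype (%): share of the cells with healthy nuclei that show this phenotype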
Format: toxicity, cell-based
Conditions: human
Procedure, shortened: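 Tubulin, mitochondrial-mass and membrane-permeability phenotypes are per cents of healthy-nucleus cells. Cells were gated by CellPathfinder machine learning into Hoechst high-intensity objects or normal cells, normal cells into healthy, pyknosed or fragmented nuclei, and pyknosed cells into mitotic or apoptotic. Before that, live cells stained at seeding with Hoechst33342, BioTracker Green Microtubule Cytoskeleton Dye, MitoTracker Red and Annexin V Alexa Fluor 680 were imaged on a CQ1 microscope at 37°C and 5% CO2 after compound addition.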

[1] = 12 h, 1 µM, compound concentration 1 uM, replicate 1
[2] = 12 h, 1 µM, compound concentration 1 uM, replicate 2
[3] = 12 h, 10 µM, compound concentration 10 uM, replicate 1
[4] = 12 h, 10 µM, compound concentration 10 uM, replicate 2
[5] = 24 h, 1 µM, compound concentration 1 uM, replicate 1
[6] = 24 h, 1 µM, compound concentration 1 uM, replicate 2
[7] = 24 h, 10 µM, compound concentration 10 uM, replicate 1
[8] = 24 h, 10 µM, compound concentration 10 uM, replicate 2
[9] = 48 h, 1 µM, compound concentration 1 uM, replicate 1
[10] = 48 h, 1 µM, compound concentration 1 uM, replicate 2
[11] = 48 h, 10 µM, compound concentration 10 uM, replicate 1
[12] = 48 h, 10 µM, compound concentration 10 uM, replicate 2

Structure (SMILES): CS(=O)(=O)N1CCCC(NC(=O)[C@H](CCC2CCCCC2)NC(=O)c2ccc(CNc3ncnc4c3nnn4-c3ccccc3)cc2)C1 (some centres not stated) [SR-301]
- Population Apoptotic (%) [1]: 26% and 51% and 37%
- Population Fragmented Nuclei (%) [1]: 13% and 14% and 15%
- Population Healthy Nuclei (%) [1]: 22% and 17% and 20%
- Population Hoechst High Intensity Objects (%) [1]: 13% and 14%
- Population Membrane Permeable-Phenotype (%) [1]: 8% and 3%
- Population Mitochondria Different-Phenotype (%) [1]: 85% and 84%
- Population Mitotic Cells (%) [1]: 73% and 48% and 62%
- Population Normal (%) [1]: 86% and 85%
- Population Pyknosed Nuclei (%) [1]: 64% and 67%
- Population Tubulin-Different-Phenotype (%) [1]: 46% and 57% and 55%
- Total Cell Count [1]: 584 and 339 and 397
- Population Apoptotic (%) [2]: 20% and 16% and 18%
- Population Fragmented Nuclei (%) [2]: 5% and 8% and 4%
- Population Healthy Nuclei (%) [2]: 41% and 36% and 50%
- Population Membrane Permeable-Phenotype (%) [2]: 4% and 1% and 5%
- Population Mitochondria Different-Phenotype (%) [2]: 41% and 30%
- Population Mitotic Cells (%) [2]: 79% and 83% and 81%
- Population Normal (%) [2]: 94% and 98% and 96%
- Population Pyknosed Nuclei (%) [2]: 53% and 55% and 45%
- Population Tubulin-Different-Phenotype (%) [2]: 43% and 26% and 29%
- Total Cell Count [2]: 247 and 189 and 243
- Population Apoptotic (%) [3]: 68% and 73%
- Population Fragmented Nuclei (%) [3]: 20% and 14% and 21%
- Population Healthy Nuclei (%) [3]: 6% and 12% and 9%
- Population Hoechst High Intensity Objects (%) [3]: 17%
- Population Membrane Permeable-Phenotype (%) [3]: 10%
- Population Mitochondria Different-Phenotype (%) [3]: 76% and 85% and 86%
- Population Mitotic Cells (%) [3]: 31% and 26%
- Population Normal (%) [3]: 82%
- Population Pyknosed Nuclei (%) [3]: 73% and 68%
- Population Tubulin-Different-Phenotype (%) [3]: 71% and 66%
- Total Cell Count [3]: 404 and 541 and 467
- Population Apoptotic (%) [4]: 51% and 84% and 91%
- Population Fragmented Nuclei (%) [4]: 9% and 13% and 19%
- Population Healthy Nuclei (%) [4]: 28% and 26% and 20%
- Population Hoechst High Intensity Objects (%) [4]: 8% and 13% and 20%
- Population Mitochondria Different-Phenotype (%) [4]: 43% and 78% and 82%
- Population Normal (%) [4]: 92% and 86% and 79%
- Population Pyknosed Nuclei (%) [4]: 61% and 60%
- Population Tubulin-Different-Phenotype (%) [4]: 43% and 40% and 57%
- Total Cell Count [4]: 225 and 185 and 216
- Population Apoptotic (%) [5]: 26% and 40% and 55%
- Population Fragmented Nuclei (%) [5]: 18% and 19%
- Population Healthy Nuclei (%) [5]: 19% and 18% and 14%
- Population Hoechst High Intensity Objects (%) [5]: 19% and 18% and 16%
- Population Membrane Permeable-Phenotype (%) [5]: 6% and 5% and 2%
- Population Mitochondria Different-Phenotype (%) [5]: 72% and 77% and 78%
- Population Mitotic Cells (%) [5]: 73% and 60% and 44%
- Population Normal (%) [5]: 80% and 81% and 83%
- Population Pyknosed Nuclei (%) [5]: 61% and 62% and 66%
- Population Tubulin-Different-Phenotype (%) [5]: 48% and 57% and 65%
- Total Cell Count [5]: 594 and 385 and 349
- Population Apoptotic (%) [6]: 29% and 24%
- Population Fragmented Nuclei (%) [6]: 3% and 2% and 6%
- Population Healthy Nuclei (%) [6]: 64% and 67% and 57%
- Population Hoechst High Intensity Objects (%) [6]: 3% and 2%
- Population Membrane Permeable-Phenotype (%) [6]: 3% and 4%
- Population Mitochondria Different-Phenotype (%) [6]: 41% and 43% and 33%
- Population Mitotic Cells (%) [6]: 70% and 75%
- Population Normal (%) [6]: 96% and 97%
- Population Pyknosed Nuclei (%) [6]: 32% and 30% and 36%
- Population Tubulin-Different-Phenotype (%) [6]: 52% and 36% and 34%
- Total Cell Count [6]: 298 and 240 and 293
- Population Apoptotic (%) [7]: 81% and 77% and 85%
- Population Fragmented Nuclei (%) [7]: 28% and 20% and 26%
- Population Healthy Nuclei (%) [7]: 3% and 5%
- Population Hoechst High Intensity Objects (%) [7]: 19% and 18% and 20%
- Population Membrane Permeable-Phenotype (%) [7]: 8% and 9% and 0%
- Population Mitochondria Different-Phenotype (%) [7]: 58% and 77% and 81%
- Population Mitotic Cells (%) [7]: 18% and 22% and 14%
- Population Normal (%) [7]: 80% and 81% and 79%
- Population Pyknosed Nuclei (%) [7]: 68% and 74% and 69%
- Population Tubulin-Different-Phenotype (%) [7]: 33% and 54%
- Total Cell Count [7]: 495 and 531 and 410
- Population Apoptotic (%) [8]: 96% and 55% and 93%
- Population Fragmented Nuclei (%) [8]: 15% and 11%
- Population Healthy Nuclei (%) [8]: 36% and 42% and 39%
- Population Hoechst High Intensity Objects (%) [8]: 17% and 10% and 14%
- Population Membrane Permeable-Phenotype (%) [8]: 7% and 5% and 11%
- Population Mitochondria Different-Phenotype (%) [8]: 95% and 51% and 90%
- Population Normal (%) [8]: 82% and 89% and 85%
- Population Pyknosed Nuclei (%) [8]: 48% and 45%
- Population Tubulin-Different-Phenotype (%) [8]: 46% and 47% and 74%
- Total Cell Count [8]: 210 and 253 and 187
- Population Apoptotic (%) [9]: 23% and 35% and 54%
- Population Fragmented Nuclei (%) [9]: 21% and 28% and 19%
- Population Healthy Nuclei (%) [9]: 17% and 11% and 15%
- Population Hoechst High Intensity Objects (%) [9]: 22% and 24%
- Population Membrane Permeable-Phenotype (%) [9]: 4% and 5%
- Population Mitochondria Different-Phenotype (%) [9]: 54% and 70% and 71%
- Population Mitotic Cells (%) [9]: 77% and 64% and 45%
- Population Normal (%) [9]: 77% and 75%
- Population Pyknosed Nuclei (%) [9]: 60% and 64%
- Population Tubulin-Different-Phenotype (%) [9]: 39% and 52%
- Total Cell Count [9]: 604 and 398 and 345
- Population Apoptotic (%) [10]: 20% and 12%
- Population Fragmented Nuclei (%) [10]: 4% and 3%
- Population Healthy Nuclei (%) [10]: 82% and 80% and 81%
- Population Hoechst High Intensity Objects (%) [10]: 4% and 3%
- Population Membrane Permeable-Phenotype (%) [10]: 3% and 1%
- Population Mitochondria Different-Phenotype (%) [10]: 17% and 20% and 18%
- Population Mitotic Cells (%) [10]: 76% and 79% and 87%
- Population Normal (%) [10]: 95% and 96%
- Population Pyknosed Nuclei (%) [10]: 12% and 15%
- Population Tubulin-Different-Phenotype (%) [10]: 41% and 35% and 33%
- Total Cell Count [10]: 527 and 453 and 385
- Population Apoptotic (%) [11]: 90% and 84% and 81%
- Population Fragmented Nuclei (%) [11]: 37% and 29% and 32%
- Population Healthy Nuclei (%) [11]: 2% and 3%
- Population Hoechst High Intensity Objects (%) [11]: 22% and 20% and 23%
- Population Membrane Permeable-Phenotype (%) [11]: 14% and 11%
- Population Mitochondria Different-Phenotype (%) [11]: 71% and 57% and 77%
- Population Mitotic Cells (%) [11]: 9% and 15% and 18%
- Population Normal (%) [11]: 77% and 79% and 76%
- Population Pyknosed Nuclei (%) [11]: 60% and 67% and 64%
- Population Tubulin-Different-Phenotype (%) [11]: 28% and 64% and 55%
- Total Cell Count [11]: 401 and 536 and 484
- Population Apoptotic (%) [12]: 92% and 82% and 60%
- Population Fragmented Nuclei (%) [12]: 15% and 17% and 12%
- Population Healthy Nuclei (%) [12]: 52% and 54% and 64%
- Population Hoechst High Intensity Objects (%) [12]: 16% and 12% and 11%
- Population Membrane Permeable-Phenotype (%) [12]: 4% and 6%
- Population Mitochondria Different-Phenotype (%) [12]: 95% and 91% and 32%
- Population Normal (%) [12]: 83% and 87% and 88%
- Population Pyknosed Nuclei (%) [12]: 32% and 27% and 23%
- Population Tubulin-Different-Phenotype (%) [12]: 46% and 86% and 45%
- Total Cell Count [12]: 209 and 191 and 306

Source: ChEMBL document CHEMBL4689842, “EUbOPEN Chemogenomics Library wave 1” (2021)
